Key:
[1] = Metabolic stability of the compound in carboxylesterase 1 knockout mouse brain assessed as parent compound remaining at 10 uM measured after 1 hr in by UPLC analysis; type: ADME, tissue-based
How it was run: (§1)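 Plasma, or liver or brain homogenised 10-fold in 0.1 M potassium phosphate buffer, from CES1−/− mice. Spiked with 10 μM prodrug (final) and shaken at 37 °C for 1 h, in triplicate. Samples at 0 and 1 h were quenched with three volumes of acetonitrile containing losartan. Intact prodrug was measured by UHPLC-orbitrap MS and expressed as % remaining, mean ± SE.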

[2] = Metabolic stability of the compound in carboxylesterase 1 knockout mouse liver assessed as parent compound remaining at 10 uM measured after 1 hr in by UPLC analysis; type: ADME, tissue-based; how it was run: as §1
[3] = Metabolic stability of the compound in carboxylesterase 1 knockout mouse plasma assessed as parent compound remaining at 10 uM measured after 1 hr in by UPLC analysis; type: ADME, cell-free; how it was run: as §1
[4] = Prodrug conversion in carboxylesterase 1 knockout C57BL/6 mouse plasma assessed as increase in 2,6-Dimethoxy-4-(4-phenyl-5-thiophen-2-yl-1H-imidazol-2-yl)phenol release at 10 mg/kg, po administered as single dose measured after 2 hrs by LC-MS/MS analysis; type: ADME, organism-based; details: in vivo
[5] = Prodrug conversion in carboxylesterase 1 knockout C57BL/6 mouse brain assessed as increase in 2,6-Dimethoxy-4-(4-phenyl-5-thiophen-2-yl-1H-imidazol-2-yl)phenol release at 10 mg/kg, po administered as single dose measured after 2 hrs by LC-MS/MS analysis; type: ADME, organism-based; details: in vivo
[6] = Ratio of prodrug conversion in carboxylesterase 1 knockout C57BL/6 mouse brain to plasma assessed as 2,6-Dimethoxy-4-(4-phenyl-5-thiophen-2-yl-1H-imidazol-2-yl)phenol release at 10 mg/kg, po administered as single dose measured after 2 hrs by LC-MS/MS analysis; type: ADME, organism-based
How it was run: (§2)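 Mice are killed 2 h post-dose by CO2, with cardiac-puncture plasma and whole brain taken. After acetonitrile/losartan extraction, released parent and intact prodrug are measured by LC-MS/MS. Brain-to-plasma ratio is computed from released-parent levels; mean ± SEM.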

[7] = Stability in carboxylesterase 1 knockout C57BL/6 mouse assessed as intact compound level at 10 mg/kg, po administered as single dose measured upto 8 hrs by LC-MS/MS analysis; type: ADME, organism-based; details: in vivo, read-out: Stability
[8] = Prodrug conversion in carboxylesterase 1 knockout C57BL/6 mouse assessed as increase in 2,6-Dimethoxy-4-(4-phenyl-5-thiophen-2-yl-1H-imidazol-2-yl)phenol release at 10 mg/kg, po administered as single dose measured after 2 hrs by LC-MS/MS analysis; type: ADME, organism-based; details: in vivo
[9] = Drug release in carboxylesterase 1 knockout C57BL/6 mouse plasma at 10 mg/kg, po administered as single dose measured after 2 hrs by LC-MS/MS analysis; type: ADME, organism-based; details: in vivo, read-out: Activity; how it was run: as §2
[10] = Drug release in carboxylesterase 1 knockout C57BL/6 mouse brain at 10 mg/kg, po administered as single dose measured after 2 hrs by LC-MS/MS analysis; type: ADME, organism-based; details: in vivo; how it was run: as §2
[11] = Brain to plasma ratio in carboxylesterase 1 knockout C57BL/6 mouse at 10 mg/kg, po administered as single dose measured after 2 hrs by LC-MS/MS analysis; type: ADME, organism-based; how it was run: as §2
[12] = Tmax in carboxylesterase 1 knockout C57BL/6 mouse plasma at 10 mg/kg, po administered as single dose measured upto 8 hrs by LC-MS/MS analysis; type: ADME, organism-based
How it was run: (§3)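 Cardiac blood is spun to plasma and brains are flash frozen. Intact prodrug and released parent are quantified by LC-MS/MS against matrix-matched standards. Parameters come from non-compartmental analysis; mean ± SEM.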

[13] = Tmax in carboxylesterase 1 knockout C57BL/6 mouse brain at 10 mg/kg, po administered as single dose measured upto 8 hrs by LC-MS/MS analysis; type: ADME, organism-based; how it was run: as §3
[14] = Half life in carboxylesterase 1 knockout C57BL/6 mouse plasma at 10 mg/kg, po administered as single dose measured upto 8 hrs by LC-MS/MS analysis; type: ADME, organism-based; how it was run: as §3
[15] = Half life in carboxylesterase 1 knockout C57BL/6 mouse brain at 10 mg/kg, po administered as single dose measured upto 8 hrs by LC-MS/MS analysis; type: ADME, organism-based; how it was run: as §3
[16] = Cmax in carboxylesterase 1 knockout C57BL/6 mouse plasma at 10 mg/kg, po administered as single dose measured upto 8 hrs by LC-MS/MS analysis; type: ADME, organism-based; set-up: time < 8 hrs, dose 10 mg/kg, route po; details: in vivo; how it was run: as §3
[17] = Cmax in carboxylesterase 1 knockout C57BL/6 mouse brain at 10 mg/kg, po administered as single dose measured upto 8 hrs by LC-MS/MS analysis; type: ADME, organism-based; set-up: time < 8 hrs, dose 10 mg/kg, route po; details: in vivo; how it was run: as §3
[18] = AUC in carboxylesterase 1 knockout C57BL/6 mouse plasma at 10 mg/kg, po administered as single dose measured upto 8 hrs by LC-MS/MS analysis; type: ADME, organism-based; set-up: time < 8 hrs, dose 10 mg/kg, route po; details: in vivo; how it was run: as §3
[19] = AUC in carboxylesterase 1 knockout C57BL/6 mouse brain at 10 mg/kg, po administered as single dose measured upto 8 hrs by LC-MS/MS analysis; type: ADME, organism-based; set-up: time < 8 hrs, dose 10 mg/kg, route po; details: in vivo; how it was run: as §3
[20] = Prodrug conversion in carboxylesterase 1 knockout C57BL/6 mouse brain assessed as increase in 2,6-Dimethoxy-4-(4-phenyl-5-thiophen-2-yl-1H-imidazol-2-yl)phenol release at 15.12 mg/kg, po administered as single dose measured after 2 hrs by LC-MS/MS analysis; type: ADME, organism-based; details: in vivo
[21] = Stability in carboxylesterase 1 knockout C57BL/6 mouse plasma assessed as intact compound level at 15.12 mg/kg, po administered as single dose measured upto 8 hrs by LC-MS/MS analysis; type: ADME, organism-based; details: read-out: Stability
[22] = Stability in carboxylesterase 1 knockout C57BL/6 mouse brain assessed as intact compound level at 15.12 mg/kg, po administered as single dose measured upto 8 hrs by LC-MS/MS analysis; type: ADME, organism-based; details: read-out: Stability
[23] = Tmax in carboxylesterase 1 knockout C57BL/6 mouse plasma at 15.12 mg/kg, po administered as single dose measured upto 8 hrs by LC-MS/MS analysis; type: ADME, organism-based
[24] = Tmax in carboxylesterase 1 knockout C57BL/6 mouse brain at 15.12 mg/kg, po administered as single dose measured upto 8 hrs by LC-MS/MS analysis; type: ADME, organism-based
[25] = Half life in carboxylesterase 1 knockout C57BL/6 mouse plasma at 15.12 mg/kg, po administered as single dose measured upto 8 hrs by LC-MS/MS analysis; type: ADME, organism-based
[26] = Half life in carboxylesterase 1 knockout C57BL/6 mouse brain at 15.12 mg/kg, po administered as single dose measured upto 8 hrs by LC-MS/MS analysis; type: ADME, organism-based
[27] = Prodrug conversion in carboxylesterase 1 knockout C57BL/6 mouse plasma assessed as Cmax of 2,6-Dimethoxy-4-(4-phenyl-5-thiophen-2-yl-1H-imidazol-2-yl)phenol at 15.12 mg/kg, po administered as single dose measured upto 8 hrs by LC-MS/MS analysis; type: ADME, organism-based; set-up: dose 15.12 mg/kg, time < 8 hrs, route po; details: in vivo
[28] = Prodrug conversion in carboxylesterase 1 knockout C57BL/6 mouse brain assessed as Cmax of 2,6-Dimethoxy-4-(4-phenyl-5-thiophen-2-yl-1H-imidazol-2-yl)phenol at 15.12 mg/kg, po administered as single dose measured upto 8 hrs by LC-MS/MS analysis; type: ADME, organism-based; set-up: dose 15.12 mg/kg, time < 8 hrs, route po; details: in vivo
[29] = Prodrug conversion in carboxylesterase 1 knockout C57BL/6 mouse plasma assessed as AUC of 2,6-Dimethoxy-4-(4-phenyl-5-thiophen-2-yl-1H-imidazol-2-yl)phenol at 15.12 mg/kg, po administered as single dose measured upto 8 hrs by LC-MS/MS analysis; type: ADME, organism-based; set-up: time < 8 hrs, dose 15.12 mg/kg, route po; details: in vivo
[30] = Prodrug conversion in carboxylesterase 1 knockout C57BL/6 mouse brain assessed as AUC of 2,6-Dimethoxy-4-(4-phenyl-5-thiophen-2-yl-1H-imidazol-2-yl)phenol at 15.12 mg/kg, po administered as single dose measured upto 8 hrs by LC-MS/MS analysis; type: ADME, organism-based; set-up: time < 8 hrs, dose 15.12 mg/kg, route po; details: in vivo

SMILES	Stability [1] [%]	Stability [2] [%]	Stability [3] [%]	other results
COc1cc(-c2nc(-c3ccccc3)c(-c3cccs3)[nH]2)cc(OC)c1OCOP(=O)(O)OCOC(=O)OC(C)C	79	11	100	
COc1cc(-c2nc(-c3ccccc3)c(-c3cccs3)[nH]2)cc(OC)c1OC(=O)N1C2CCC1CC(N1CCCCC1)C2 (centres undefined)	84	78	87	
CCCCCC(=O)Oc1c(OC)cc(-c2nc(-c3ccccc3)c(-c3cccs3)[nH]2)cc1OC	63	1	13	Drug metabolism [4]: 355 nM; Drug metabolism [5]: 36.5 nM; BPR [6]: 0.1
COc1cc(-c2nc(-c3ccccc3)c(-c3cccs3)[nH]2)cc(OC)c1OC(=O)N(C)C	100	100	96	concentration at 8 h [7]: 4300 nM; Drug metabolism [8]: 540.9 nM
COc1cc(-c2nc(-c3cccs3)c(-c3ccccc3)[nH]2)cc(OC)c1O	89	98	103	concentration [9]: 23 nM; Activity [10]: 4.9 nM; Kp at 2 h [11]: 0.1; Tmax [12]: 30 min; Tmax [13]: 30 min; half-life [14]: 27.6 min; half-life [15]: 37.8 min; Cmax [16]: 307 nM; Cmax [17]: 60 pmol/g; AUC [18]: 0.27 µM·h; AUC [19]: 52.8 pmol·h/g
CCCCCN(C)C(=O)Oc1c(OC)cc(-c2nc(-c3ccccc3)c(-c3cccs3)[nH]2)cc1OC	86	85	50	
COc1cc(-c2nc(-c3ccccc3)c(-c3cccs3)[nH]2)cc(OC)c1OC(=O)N1C2CCCC1CC2	76	95	85	
CCCCCCCNC(=O)Oc1c(OC)cc(-c2nc(-c3ccccc3)c(-c3cccs3)[nH]2)cc1OC	84	97	60	
COc1cc(-c2nc(-c3ccccc3)c(-c3cccs3)[nH]2)cc(OC)c1OC(C)=O	6	0	28	
COc1cc(-c2nc(-c3ccccc3)c(-c3cccs3)[nH]2)cc(OC)c1OC(=O)OC(OC(=O)C(C)(C)C)c1ccccc1 (centres undefined)	69	80	83	
CCC1CCCC(CC)N1C(=O)Oc1c(OC)cc(-c2nc(-c3ccccc3)c(-c3cccs3)[nH]2)cc1OC (centres undefined)	90	51	78	
COc1cc(-c2nc(-c3ccccc3)c(-c3cccs3)[nH]2)cc(OC)c1OP(=O)(O)O	102	55	91	
CCCCCNC(=O)Oc1c(OC)cc(-c2nc(-c3ccccc3)c(-c3cccs3)[nH]2)cc1OC	68	83	60	
COc1cc(-c2nc(-c3ccccc3)c(-c3cccs3)[nH]2)cc(OC)c1OC(=O)C1=CN(C)C=CC1	46	22	52	Drug metabolism [4]: 28.3 nM; Drug metabolism [5]: 2.2 nM
COc1cc(-c2nc(-c3ccccc3)c(-c3cccs3)[nH]2)cc(OC)c1OCOP(=O)(O)O	1	21	96	
COc1cc(-c2nc(-c3ccccc3)c(-c3cccs3)[nH]2)cc(OC)c1OC(=O)N1CCC(N2CCCCC2)CC1	48		90	Drug metabolism [20]: 72.3 nM; concentration at 8 h [21]: 195 nM; concentration at 8 h [22]: 86.5 nM; Tmax [23]: 60 min; Tmax [24]: 60 min; half-life [25]: 84 min; half-life [26]: 180 min; Cmax [27]: 148.9 pmol·h/g; Cmax [28]: 403 pmol·h/g; AUC [29]: 273.4 pmol·h/g; AUC [30]: 187.1 pmol·h/g
COc1cc(-c2nc(-c3ccccc3)c(-c3cccs3)[nH]2)cc(OC)c1OC(=O)C(C)(C)C	93	0	1	

Source: ChEMBL document CHEMBL5137084 (J Med Chem, 2022)
